Experiments:
[1] = test system: Mus musculus; assay: Evaluated in vivo for maximum tolerated dose (MTD/4) using MXT mouse mammary adenocarcinoma model; assay type: functional
Method in brief: (§1)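 MXT-HS hormone-sensitive mammary adenocarcinoma maintained by monthly s.c. transplantation in 6-week-old female B6D2F1 mice. Doses are set as fractions of the MTD. Drugs given i.p.; ETO and DOX 9 times, the quinolone 20 times. Nine mice per group. Tumor area (mm2) is the product of the two largest perpendicular caliper diameters, measured weekly. Mean ± SEM; Mann-Whitney test.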

[2] = test system: Mus musculus; assay: Evaluated in vivo for maximum tolerated dose (MTD/8) using MXT mouse mammary adenocarcinoma model; assay type: functional; method in brief: as §1
[3] = test system: Mus musculus; assay: Evaluated in vivo for maximum tolerated dose (MTD16) using MXT mouse mammary adenocarcinoma model; assay type: functional; method in brief: as §1
[4] = test system: Mus musculus; assay: Evaluated in vivo for maximum tolerated dose (MTD/2) using MXT mouse mammary adenocarcinoma model; assay type: functional; method in brief: as §1
[5] = test system: A 172; assay: Cytotoxicity against A-172 glioblastomas using MTT colorimetric assay; assay type: functional, cell-based; conditions: Homo sapiens
Method in brief: (§2)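 Human tumour lines from ATCC were grown at 37 °C in sealed dishes in MEM with 5% FCS. Cells were seeded at 40000 cells/mL in 96-well plates and left 24 h to plate. Each drug was then tested at six concentrations from 10^-5 to 10^-9 M. Growth was read by colorimetric MTT assay.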

[6] = test system: J82; assay: Cytotoxicity against J82 bladder cell lines using MTT colorimetric assay; assay type: functional, cell-based; conditions: Homo sapiens; method in brief: as §2
[7] = test system: MCF7; assay: Cytotoxicity against Breast cancer cell line MCF-7 using MTT colorimetric assay at 1x 10 E-5; assay type: functional, cell-based; conditions: Homo sapiens; method in brief: as §2
[8] = test system: U-87 MG; assay: Cytotoxicity against U-87 MG glioblastomas using MTT colorimetric assay; assay type: functional, cell-based, U-87MG ATCC; conditions: Homo sapiens; method in brief: as §2
[9] = test system: T47D; assay: Cytotoxicity against Breast cancer cell line T-47D using MTT colorimetric assay; assay type: functional, cell-based; conditions: Homo sapiens; method in brief: as §2
[10] = test system: HCT-15; assay: Cytotoxicity against HCT-15 colon cell line using MTT colorimetric assay; assay type: functional, cell-based; conditions: Homo sapiens; method in brief: as §2
[11] = test system: LoVo; assay: Cytotoxicity measured on LoVo colon cell line using MTT colorimetric assay; assay type: functional, cell-based; conditions: Homo sapiens; method in brief: as §2
[12] = test system: T-24; assay: Cytotoxicity against T24 bladder cell lines using MTT colorimetric assay; assay type: functional, cell-based; conditions: Homo sapiens; method in brief: as §2
[13] = test system: U373 MG; assay: Cytotoxicity against U-373 MG glioblastomas using MTT colorimetric assay; assay type: functional, cell-based, U-373MG ATCC; conditions: Homo sapiens; method in brief: as §2
[14] = test system: PC-3; assay: Cytotoxicity against prostate cell line PC-3 using MTT colorimetric assay; assay type: functional, cell-based; conditions: Homo sapiens; method in brief: as §2
[15] = test system: A549; assay: Cytotoxicity against A549 nonsmall lung cell line using MTT colorimetric assay; assay type: functional, cell-based; conditions: Homo sapiens; method in brief: as §2
[16] = Evaluated in vivo for maximum tolerated dose and found to be nontoxic; assay type: ADME, organism-based
[17] = test system: A-427; assay: Cytotoxicity against A-427 nonsmall lung cell line using MTT colorimetric assay; assay type: functional, cell-based; conditions: Homo sapiens; method in brief: as §2
[18] = test system: T47D; assay: Cytotoxicity against Breast cancer cell line T-47D using MTT colorimetric assay at 1x 10 E-5; assay type: functional, cell-based; conditions: Homo sapiens; method in brief: as §2
[19] = test system: MCF7; assay: Cytotoxicity against Breast cancer cell line MCF-7 using MTT colorimetric assay; assay type: functional, cell-based; conditions: Homo sapiens; method in brief: as §2
[20] = test system: J82; assay: Cytotoxicity against J82 bladder cell lines using MTT colorimetric assay at 1x 10 E-5; assay type: functional, cell-based; conditions: Homo sapiens; method in brief: as §2
[21] = test system: J82; assay: Cytotoxicity against J82 bladder cell lines using MTT colorimetric assay; NE is no effect at 1x 10 E-5; assay type: functional, cell-based, Homo sapiens; method in brief: as §2
[22] = test system: MCF7; assay: Cytotoxicity against Breast cancer cell line MCF-7 using MTT colorimetric assay; NE is no effect at 1x 10 E-5; assay type: functional, cell-based, Homo sapiens; method in brief: as §2
[23] = test system: T-24; assay: Cytotoxicity against T24 bladder cell lines using MTT colorimetric assay; NE is no effect at 1x 10 E-5; assay type: functional, cell-based, Homo sapiens; method in brief: as §2
[24] = test system: A 172; assay: Cytotoxicity against A-172 glioblastomas using MTT colorimetric assay; NE is no effect at 1x 10 E-5; assay type: functional, cell-based, Homo sapiens; method in brief: as §2
[25] = test system: A549; assay: Cytotoxicity against A549 nonsmall lung cell line using MTT colorimetric assay; NE is no effect at 1x 10 E-5; assay type: functional, cell-based, Homo sapiens; method in brief: as §2
[26] = test system: U373 MG; assay: Cytotoxicity against U-373 MG glioblastomas using MTT colorimetric assay; NE is no effect at 1x 10 E-5; assay type: functional, cell-based, Homo sapiens; conditions: u-373mg atcc; method in brief: as §2
[27] = test system: U-87 MG; assay: Cytotoxicity against U-87 MG glioblastomas using MTT colorimetric assay; NE is no effect at 1x 10 E-5; assay type: functional, cell-based, Homo sapiens; conditions: u-87mg atcc; method in brief: as §2
[28] = test system: HCT-15; assay: Cytotoxicity against HCT-15 colon cell line using MTT colorimetric assay a; NE is no effect at 1x 10 E-5; assay type: functional, cell-based, Homo sapiens; method in brief: as §2
[29] = test system: T47D; assay: Cytotoxicity against Breast cancer cell line T-47D using MTT colorimetric assay at 1x 10 E-5; NE is no effect at 1x 10 E-5; assay type: functional, cell-based, Homo sapiens; method in brief: as §2
[30] = test system: PC-3; assay: Cytotoxicity against prostate cell line PC-3 using MTT colorimetric assay; NE is no effect at 1x 10 E-5; assay type: functional, cell-based, Homo sapiens; method in brief: as §2
[31] = test system: A-427; assay: Cytotoxicity against A-427 nonsmall lung cell line using MTT colorimetric assay; NE is no effect at 1x 10 E-5; assay type: functional, cell-based, Homo sapiens; method in brief: as §2
[32] = test system: LoVo; assay: Cytotoxicity against LoVo colon cell line using MTT colorimetric assay; NE is no effect at 1x 10 E-5; assay type: functional, cell-based, Homo sapiens; method in brief: as §2

Row | Compound | IC50 [5] | IC50 [6] | IC50 [8] | IC50 [9] | IC50 [10] | IC50 [11] | IC50 [12] | IC50 [13] | IC50 [14] | IC50 [15] | MTD [16] | IC50 [17] | IC50 [19] | also measured
1 | COc1cccc2c1C(=O)c1c(O)c3c(c(O)c1C2=O)C[C@@](O)(C(=O)CO)C[C@@H]3O[C@H]1C[C@H](N)[C@H](O)[C@H](C)O1 [DOXORUBICIN] | – | – | – | – | – | – | – | – | – | – | – | – | – | MTD/4 [1]: 2.5 mg/kg; MTD/8 [2]: 1.25 mg/kg; MTD/16 [3]: 0.63 mg/kg; MTD/2 [4]: 5 mg/kg
2 | CCN(CC)C(=O)Cn1c(=O)c(-c2ccc(OC)cc2)cc2c(OC)cc(OC)cc21 | > 10 µM | > 10 µM | > 10 µM | > 10 µM | > 10 µM | > 10 µM | > 10 µM | > 10 µM | > 10 µM | > 10 µM | 160 mg/kg | > 10 µM | – | IC50 [7]: > 10 µM
3 | COc1ccc(-c2cc3c(OC)ccc(OC)c3nc2O)cc1 | > 10 µM | > 10 µM | > 10 µM | – | > 10 µM | > 10 µM | > 10 µM | > 10 µM | > 10 µM | > 10 µM | 160 mg/kg | > 10 µM | > 10 µM | IC50 [18]: > 10 µM
4 | COc1ccc(-c2cc3c(OC)cc(OC)cc3n(CCC(=O)OCc3ccccc3)c2=O)cc1 | > 10 µM | – | > 10 µM | > 10 µM | > 10 µM | > 10 µM | > 10 µM | > 10 µM | > 10 µM | > 10 µM | 160 mg/kg | > 10 µM | > 10 µM | IC50 [20]: > 10 µM
5 | COc1ccc(-c2cc3c(OC)cc(OC)cc3n(CCC(=O)O)c2=O)cc1 | – | – | – | – | – | – | – | – | – | – | 160 mg/kg | – | – | IC50 [21]: No effect; IC50 [22]: No effect; IC50 [23]: No effect; IC50 [24]: No effect; IC50 [25]: No effect; IC50 [26]: No effect; IC50 [27]: No effect; IC50 [28]: No effect; IC50 [29]: No effect; IC50 [30]: No effect; IC50 [31]: No effect; IC50 [32]: No effect

Reference: ChEMBL document CHEMBL1135464, “3-Aryl-2-quinolone derivatives: synthesis and characterization of in vitro and in vivo antitumor effects with emphasis on a new therapeutical target connected with cell migration” (J Med Chem, 2002)
